Screens (PubChem)
Shown are actives, neighbours in structure and some others; about 2.5% of the full set was active somewhere.
PRMT1 FP inh = blocks human protein arginine methyltransferase 1 | Q99873 | recombinant PRMT1, activity-based probe fluorescence polarization | inhibition, % at 2.79 µM | 1.3% of 370,000 active | AID 652257;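 active = inhibition above about 21% made by adding two undisclosed values, limit read from the data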
Target sequence (Q99873 whole entry, looked up): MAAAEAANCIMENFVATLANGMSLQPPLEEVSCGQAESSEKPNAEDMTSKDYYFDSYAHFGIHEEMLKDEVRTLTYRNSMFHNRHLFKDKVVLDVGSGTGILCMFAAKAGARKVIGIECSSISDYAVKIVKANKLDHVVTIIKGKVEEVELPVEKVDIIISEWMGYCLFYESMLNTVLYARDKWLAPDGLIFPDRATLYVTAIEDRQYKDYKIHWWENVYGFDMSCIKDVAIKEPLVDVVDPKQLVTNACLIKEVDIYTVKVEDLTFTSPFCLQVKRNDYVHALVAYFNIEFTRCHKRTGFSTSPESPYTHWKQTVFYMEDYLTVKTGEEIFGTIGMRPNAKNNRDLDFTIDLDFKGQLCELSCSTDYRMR
TCR CD3 inh = inhibitors of human TCR-CD3 interaction | 0.37% of 360,000 active | TAMRA-labeled TCR probe fluorescence, biochemical | inhibition, % at 9.4 µM; in the data active = inhibition above about 19%;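 note: recombinant mutant TCR 2C K166C tagged with TAMRA read by polarization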
SIAE primary = human SIAE inhibition, primary screen | Q9HAT2 | AID 1053197 | SIAE FP-Rh probe binding, fluorescence polarization | 0.69% of 370,000 active | inhibition, % at 9.66 µM;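 active = inhibition above a cutoff: mean of compounds within the control limits plus 3 SD of those, cut at about 17% in these data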
mABHD4 FP = inhibitors of mouse ABHD4 | Q8VD66 | purified mABHD4, FP-Rh probe fluorescence polarization | inhibition, % at 8.92 µM | 0.54% of 370,000 active;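 active = inhibition exceeding the mean over every tested compound plus 3 SD, cut at about 30% in these data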
Target sequence (Q8VD66 whole entry, looked up): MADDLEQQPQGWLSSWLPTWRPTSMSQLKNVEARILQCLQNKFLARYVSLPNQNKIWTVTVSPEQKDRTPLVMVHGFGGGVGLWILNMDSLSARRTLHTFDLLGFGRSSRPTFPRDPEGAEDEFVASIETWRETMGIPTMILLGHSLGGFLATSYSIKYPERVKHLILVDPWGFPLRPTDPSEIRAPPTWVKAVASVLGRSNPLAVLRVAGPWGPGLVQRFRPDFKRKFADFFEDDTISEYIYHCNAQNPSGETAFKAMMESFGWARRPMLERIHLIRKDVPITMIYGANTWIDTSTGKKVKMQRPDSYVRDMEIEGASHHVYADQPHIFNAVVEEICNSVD
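system = mouse ABHD4 enzyme, wild type | medium = HEPES pH 7.0, NaCl, Pluronic buffer | also added = FP-Rh probe | incubation = Enzyme–compound pre-incubation 45 min, then probe 60 min, both 25 °C | technique = fluorescence polarization, excitation 525 nm, emission 598 nm, BODIPY TMR filters | controls = S159A mutant high control, sample median low control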
HTRA1 inhibitor = HTRA1 (human) protease inhibition. recombinant HTRA1, FP-rhodamine activity-based probe, fluorescence polarization. inhibition, % at 5.96 µM. 0.5% of 340,000 active. AID 504803; in the data active = inhibition above about 36%
Numbers stand for hits; 0 = inactive; - = not tested or not shown; ! = not confirmed by another sample.

SMILES | PRMT1 FP inh | TCR CD3 inh | SIAE primary | mABHD4 FP | HTRA1 inhibitor
Clc1ccc(C2=CC(c3ccco3)n3ncnc3N2)cc1 (stereo not given) | 64 | 0 | 0 | 0 | 0
CCC(COC)Oc1cc(NCc2ccccc2)c2ncn(C(C)C)c2c1 (stereo not given) | 0 | 0 | 0 | 0 | 0
CCOc1ccccc1C(O)C1=CC(=O)c2ccccc2C1=O (stereo not given) | 0 | 0 | 0 | 43 | 0
Nc1ccc2cccc(O)c2c1 | 0 | 0 | 0 | 48 | 0
CC1CCCN(CCOc2ccc3ccccc3c2Br)C1 (stereo not given) | 0 | 0 | 0 | 0 | 0
CC(=O)Nc1ccc(C23CC4CC(CC(C4)C2)C3)cc1 | 0 | 0 | 0 | 0 | 0
COc1ccc(-c2cc(C(=O)Nc3cc(OC)cc(C(=O)Nc4cccc(C(F)(F)F)c4)c3)[nH]n2)cc1 | 0 | 68! | 0 | 0 | 0
CC(=O)Oc1cc(O)c2c(=O)c(OC(C)=O)c(-c3ccc(OC(C)=O)c(OC(C)=O)c3)oc2c1 | - | - | - | - | 50
O=C(CN1C(=O)C2C3C=CC(C3)C2C1=O)OCC(=O)c1ccc(Cl)cc1 (stereo not given) | 0 | 0 | 0 | 0 | 0
CCOc1ccc(Cl)cc1-c1cc(C(=O)Nc2ccc(Br)cc2)[nH]n1 | 0 | 0 | 0 | 0 | -
O=C(Nc1cc(S(=O)(=O)N2CCOCC2)ccc1O)c1ccc2c(c1)S(=O)(=O)c1ccccc1C2=O | 21.5 | 0 | 0 | 0 | 0
COc1ccccc1NS(=O)(=O)c1cc(NC(=O)c2cccs2)ccc1N1CCCC1 | 23 | 0 | 0 | 0 | 0
COc1cccc(-c2nnc3n2N=C(c2ccc(Cl)cc2)CS3)c1 | 0 | - | 0 | 0 | -
COc1cccc(N2CCN(CC(=O)NCc3cccc(OC)c3OC)CC2)c1 | 0 | - | 0 | 0 | -
N#C/C(=C\c1ccc(OCC(N)=O)cc1)c1ccccc1 | 0 | 0 | 0 | 0 | 0
O=C(CCc1ccccc1)NNC(=O)c1ccccc1C(=O)O | 0 | 0 | 0 | 0 | 0
COC(=O)C1=C(C)N(Cc2cccc(C(F)(F)F)c2)C(=NCc2ccc(OC)cc2)NC1c1cccc(Cl)c1 (stereo not given) | 0 | 0 | 0 | 0 | -
C[C@]1(CC/C(=C/CO)CO)[C@H](CO)CC[C@@]23COC(=O)C2=CCC[C@@H]31 | 0 | 0 | 0 | 0 | 0
O=C1CCCC2=C1C(c1ccccc1)NC(=S)N2 (stereo not given) | 0 | 0 | 0 | 0 | 0
CC(C)(C=O)C1=CC(=O)c2ccccc2C1=O | 52.3 | 0 | 0 | 36.7 | 0
O=C(N/N=C/c1ccc(Cl)cc1Cl)c1ccncc1 | 0 | 0 | 0 | 0 | 0
COc1cc(NC(=O)c2cc3cccc(OC)c3o2)cc(C(=O)Nc2cccc(C(F)(F)F)c2)c1 | 0 | 45 | 0 | 0 | 0
O=C(NCc1ccccc1)c1nc(S(=O)(=O)Cc2ccccc2)ncc1Cl | 23 | 0 | 0 | 0 | 0
CCOC(=O)c1cc2n(c1/N=C/N(C)C)-c1ccccc1C2=O | 23 | 0 | 0 | 0 | 0
CCc1ccc2[nH]c(=O)c(CN(Cc3ccccc3OC)Cc3nnnn3Cc3ccco3)cc2c1 | 23 | 0 | 0 | 0 | 0
SMILES | PRMT1 FP inh | TCR CD3 inh | SIAE primary | mABHD4 FP | HTRA1 inhibitor
CS(=O)(=O)c1sc2nc(-c3cccs3)cc(-c3ccccc3)c2c1N | 65 | 0 | 0 | 0 | 0
Cc1cc(N)ccc1N1CCCC1 | - | - | - | - | 81.5
CCN(C(=O)Cn1c(=O)oc2ccccc21)c1ccc(C)c(C)c1 | 0 | 0 | 0 | 0 | 0
Cc1cccc(NC(=O)CN(CC2CCCO2)C(=O)c2cc(S(=O)(=O)N(C)C)ccc2F)c1C (stereo not given) | 0 | 0 | 0 | 0 | 0
COc1cc(Cl)ccc1OC1(C)CCN(Cc2ccc(-c3ccccn3)cc2)C1 (stereo not given) | 0 | 0 | 0 | 0 | -
O=C(CN1C2=NCCN2c2ccccc21)c1ccc2c(c1)OCO2 | 0 | 0 | 20 | 0 | 0
N#CCNC1CC(=O)N(c2ccc(F)cc2)C1=O (stereo not given) | 22 | 0 | 0 | 0 | 0
O=C(c1cc(S(=O)(=O)N2CCOCC2)ccc1F)N(CCc1ccccc1)Cc1ccccc1 | 0 | 0 | 0 | 0 | 0
Cc1cc(C(=O)OCC(=O)Nc2cccc(S(=O)(=O)N(C)C)c2)c2ccccc2n1 | 0 | 0 | 0 | 0 | 0
CC1=CC(C)(C)Nc2ccccc21 | 0 | 0 | 0 | 0 | 0
COc1cc(C(=O)Nc2nc(C)c(Cc3ccc4c(c3)OCO4)s2)cc(OC)c1OC | 23 | 0 | 0 | 0 | 0
Cc1cc(NC(=S)Nc2ccc(C)c(Cl)c2)n[nH]1 | 24 | 0 | 0 | 0 | 0
CC1C/C(=C/c2cccs2)C(=O)/C(=C/c2cccs2)C1 (stereo not given) | 22 | 0 | 0 | 0 | 0
COc1ccccc1NS(=O)(=O)c1cc(NC(=O)C2CCCC2)ccc1N1CCOCC1 | 23 | 0 | 0 | 0 | 0
CCOc1ccc(OCCC(=O)OC(C)C(=O)Nc2ccc(C(C)=O)cc2)cc1 (stereo not given) | 0 | 0 | 0 | 0 | 0
CCOc1ccc2[nH]c(=O)c(C(c3nnnn3Cc3ccco3)N3CCN(C)CC3)cc2c1 (stereo not given) | 0 | 0 | 0 | 0 | 0
S=c1[nH]nc(-c2ccccc2)n1/N=C/c1ccc(Cl)cc1 | 22 | 0 | 0 | 0 | 0
COC(=O)[C@]12C[C@H](CC(=O)NCC34CC5CC(CC(C5)C3)C4)C(=O)N(Cc3ccco3)C1=C[C@H](C(C)(C)C)O[C@@H]2C | 0 | - | 0 | 0 | -
CCC(=O)N1CCN(c2ccc(NC(=O)c3ccc4c(c3)OCO4)cc2)CC1 | 0 | 0 | 101 | 0 | 0
CCCCC(=O)NC(c1cccc([N+](=O)[O-])c1)c1ccc2cccnc2c1O (stereo not given) | 0 | 0 | 0 | 0 | 0
CN(C)c1ccc(NC(=O)c2sc(SCC(=O)Nc3nccs3)nc2N)cc1 | 0 | 0 | 24 | 0 | 0
CCn1cc(C(=O)NC(C)C)c(=O)c2cc(F)c(N3CCN(C(=O)c4ccco4)CC3)cc21 | 0 | 0 | 0 | 0 | 0
COC(=O)c1ccccc1NC1OC(=O)c2ccccc21 (stereo not given) | 0 | 0 | 0 | 0 | 0
O=C1C=C(c2n[nH]nc2-c2ccccc2)C[C@@H](c2ccc(F)cc2)C1 | 0 | 0 | 0 | 0 | 0
COc1ccc(NC(=O)CCNS(=O)(=O)c2cccc3nonc23)cc1 | 0 | 0 | 0 | 0 | 0
SMILES | PRMT1 FP inh | TCR CD3 inh | SIAE primary | mABHD4 FP | HTRA1 inhibitor
CC(=O)NN1C(=O)/C(=C/c2ccc(Br)o2)SC1=S | 25 | 0 | 0 | 0 | 0
CC(C)(C)NC(=O)C(=O)NNC(=O)COc1ccc(Br)cc1 | 0 | 0 | 0 | 0 | 0
S=C(c1ccc2c(c1)OCO2)N1CCCC1 | 0 | 0 | 0 | 0 | 0
O=C(O)COc1ccc2c(c1)O/C(=C\c1ccco1)C2=O | 24 | 0 | 0 | 0 | 0
CCOc1ccccc1CNC(=O)c1ccc2c(c1)N(CC)CCS2 | 23 | 0 | 0 | 0 | 0
Nc1ncnc2nc(SCc3ccc(Cl)cc3Cl)[nH]c12 | 0 | 0 | 21 | 0 | 0
CCN(CC(=O)NCc1cccs1)C(=O)c1ccc(-c2ccc(F)cc2)o1 | 24 | 0 | 0 | 0 | 0
CN(C)CCn1nnc2c(=O)oc3ccccc3c21 | 0 | 0 | 0 | 0 | 0
O=C(O)c1ccc(-c2ccc(/C=N/Nc3ccc([N+](=O)[O-])cc3)o2)cc1 | 0 | 0 | 0 | 32.3 | 0
O=C(N/N=C/c1cc(Cl)cc(Cl)c1O)c1ccncc1 | 23.6 | 0 | 0 | 0 | 0
